Laboratory results from ChEMBL document CHEMBL1128452, “Pseudodipeptide inhibitors of protein farnesyltransferase” (J Med Chem, 1995).
Peptide text beside a SMILES is read from it. * marks the point of attachment. NHPhenethyl = c1ccc(CCN*)cc1

Key:
[1] = target: Protein farnesyltransferase (Bos taurus, UniProt P29702+P49355); assay: In vitro concentration required to reduce Farnesyltransferase catalyzed incorporation of [3H]FPP into recombinant Ha-Ras protein by 50%; format: protein-complex assay
Method in brief: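 Farnesyltransferase was purified from bovine brain and used at ca. 1 nM. It was incubated with compound, [³H]FPP and recombinant Harvey-Ras. Total protein was acid-precipitated and Ras-bound label counted by scintillation. IC50 is the concentration halving incorporation relative to a no-inhibitor control. Values are mean ± SEM of the stated number of determinations, or a single determination estimated reliable within 2-fold.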

NIH3T3 = assay: Highest nontoxic concentration for cultured NIH 3T3 cells assessed by MTT staining.; format: functional, Mus musculus
Method in brief: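 NIH 3T3 cells exposed to compound for 48 h. Viability read by MTT staining. The value reported is the highest concentration the cells tolerated without toxicity.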

[2] = target: Geranylgeranyl transferase type I (Bos taurus, UniProt P29702+Q5EAD5); assay: Inhibition of bovine Geranylgeranyl transferase type I; format: protein-complex assay

| Structure (SMILES) | IC50 [1] [nM] | Cytotoxic endpoint (NIH3T3) [µM] | IC50 [2] [nM] |
| --- | --- | --- | --- |
| C[C@H](NC[C@@H](N)CS)C(=O)NCc1ccccc1 | 2000 |  |  |
| CCC(C)[C@H](NC[C@@H](N)CS)C(=O)NC(CO)Cc1ccccc1 (stereo partly specified) | 370 |  |  |
| CCC(C)[C@H](NC[C@@H](N)CS)C(=O)NCc1ccc(OC)cc1 (stereo partly specified) | 660 | 50 |  |
| CCC(C)[C@@H](CNCCc1ccccc1)NC(=O)[C@@H](N)CS (stereo partly specified) | 9000 |  |  |
| CCC[C@H](NC[C@@H](N)CS)C(=O)NCc1ccccc1 | 600 |  |  |
| CCC(C)[C@H](NC[C@@H](N)CS)C(=O)NCc1cccc(Cl)c1Cl (stereo partly specified) | 23 | 5 | 6800 |
| CCC(C)[C@H](NC[C@@H](N)CS)C(=O)NCCC(C)C (stereo partly specified) |  |  | 100000 |
| CC[C@H](NC[C@@H](N)CS)C(=O)NCc1ccccc1 | 1100 |  |  |
| CCC(C)[C@H](NC[C@H](C)N)C(=O)NCCc1ccccc1 (stereo partly specified) | > 10000 | >100 |  |
| CCC(C)[C@H](NC[C@@H](N)CS)C(=O)Nc1cccc(C)c1 (stereo partly specified) | 46 | 25 | 6200 |
| CCC(C)[C@H](NC[C@@H](N)CS)C(=O)NCc1cccc(C)c1 (stereo partly specified) | 1000 | 25 |  |
| CCC(C)[C@H](NC[C@@H](N)CS)C(=O)NCc1ccc(C)cc1C (stereo partly specified) | 120 | 10 | 30000 |
| CCC(C)[C@H](NC[C@@H](N)CS)C(=O)NCc1ccc(Cl)cc1Cl (stereo partly specified) | 97 | 10 | 10000 |
| CCC(C)[C@H](NC[C@@H](N)CS)C(=O)Nc1ccccc1 (stereo partly specified) | 70 |  |  |
| CCC(C)[C@H](NC[C@@H](N)CS)C(=O)NCc1ccc(S(N)(=O)=O)cc1 (stereo partly specified) | 400 | 100 | 21000 |
| CCC(C)[C@H](NC[C@@H](N)CS)C(=O)NCCc1ccccc1 (stereo partly specified) | 707 | 10 |  |
| CCC(C)[C@@H](CNCCc1ccccc1)NC[C@@H](N)CS (stereo partly specified) |  | 10 |  |
| CCC(C)[C@H](NC[C@@H](N)CS)C(=O)Nc1cccc(C)c1C (stereo partly specified) | 40 | 10 | 8200 |
| CCC(C)[C@H](NC(=O)CCS)C(=O)NCCc1ccccc1 (stereo partly specified) | > 10000 | 10 |  |
| CCC(C)[C@H](NC[C@@H](N)CS)C(=O)NCc1ccccc1 (stereo partly specified) | 450 |  | 86000 |
| CCC(C)[C@H](NC[C@@H](N)CS)C(=O)N(C)Cc1ccccc1 (stereo partly specified) | 945 |  |  |
| CCCCN(Cc1ccccc1)C(=O)[C@@H](NC[C@@H](N)CS)C(C)CC (stereo partly specified) | 1300 |  |  |
| CCC(C)[C@H](NC[C@@H](N)CS)C(=O)Nc1ccc(C)cc1C (stereo partly specified) | 60 | 5 |  |
| CCCC[C@H](NC[C@@H](N)CS)C(=O)NCc1ccccc1 | 900 |  |  |
| CCC(C)[C@H](NC[C@@H](N)CS)C(=O)NCCCc1ccccc1 (stereo partly specified) | 350 |  |  |
| CC[C@H](C)[C@H](NC(=O)[C@@H](N)CS)C(=O)NCCc1ccccc1 (H-Cys-Ile-NHPhenethyl) | 1000 | >100 |  |
